# Experimental data from the M2OR odorant receptor database.
# Tested on: T1, OR2W1 G96V
# T1 sequence (whole entry): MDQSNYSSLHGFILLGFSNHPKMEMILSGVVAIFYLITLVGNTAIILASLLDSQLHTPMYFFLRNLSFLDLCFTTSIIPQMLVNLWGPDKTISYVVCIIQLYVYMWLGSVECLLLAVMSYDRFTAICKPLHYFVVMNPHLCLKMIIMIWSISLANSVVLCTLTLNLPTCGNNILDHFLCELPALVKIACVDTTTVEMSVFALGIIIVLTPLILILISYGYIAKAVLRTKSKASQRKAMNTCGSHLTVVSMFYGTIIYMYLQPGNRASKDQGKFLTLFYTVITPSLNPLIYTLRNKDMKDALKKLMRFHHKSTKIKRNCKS
# Conditions: stereoisomer not certain
# How it was run: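 Each entry records the cell line, G-protein, co-transfected protein and tags used. Methods varied with the source, often transient luciferase assays in mammalian cell lines. A receptor–molecule pair is called responsive (active) if the original authors judged its signal statistically different from baseline and non-responsive (inactive) otherwise.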
row,Structure (SMILES),odorant receptor agonist call
1,CCCC(S)CCOC(C)=O (stereo not drawn),active
2,Cc1cnc(C)c(C)n1,inactive
3,CCC1OC(C)=C(O)C1=O (stereo not drawn),inactive
4,CCC1OC(=O)C(O)=C1C (stereo not drawn),inactive
5,CC1=C(O)C(=O)C(C)O1 (stereo not drawn),inactive
6,CC1=NC(C)C(C)S1 (stereo not drawn),inactive
7,CCCCCCC=CCCC=O,inactive
8,CC1=C(O)C(=O)OC1C (stereo not drawn),inactive
